Measured values pooled from the literature.
Lines come from different studies, so protocols differ.
Target: Cholinesterase (BCHE, Equus caballus, UniProt P81908)
Observed: enzyme activity
Action: inhibitor

For `CCOc1ccc(C=NNC(=S)NCC(=O)c2ccc(Cl)cc2Cl)cc1`, the IC50 was 331 µM (Ellman).
For `C#CCN(C)c1nc(NCCCCC2CCN(Cc3ccccc3)CC2)c(C#N)c(-c2ccccc2)c1C#N`, the IC50 was 0.22 µM (Ellman).
`CCOc1ccc(C=NNC(=S)NCC(=O)c2cccc(C)c2)cc1` gave an IC50 of 300 µM (Ellman).
With `C#CCNc1nc(NCCCCC2CCN(Cc3ccccc3)CC2)c(C#N)cc1C#N` the IC50 was 0.511 µM (Ellman).
For `CC=C1[C@H]2C=C(C)C[C@]1(N)c1cc(C)c(=O)[nH]c1C2`, the IC50 was 486 µM (Ellman).
`CC(C)(C)OC(=O)N1CCN(c2nccc(NCc3ccccc3)n2)CC1` gave an IC50 of greater than 100 µM.
`CC=C1[C@H]2C=C(C)C[C@]1(N)c1ccc(OC)nc1C2` has an IC50 of 904 µM (Ellman).
With `CCOc1ccc(C=NNC(=S)NCC(=O)c2ccc(-c3ccccc3)cc2)cc1` the IC50 was 501 µM (Ellman).
`CC(=O)N1CCN(c2nccc(NCCc3ccccc3)n2)CC1` has an IC50 of greater than 100 µM.
`CC=C1[C@H]2C=C(C)C[C@]1(N)c1cc(CC)c(=O)[nH]c1C2` has an IC50 of 60.4 µM (Ellman).
With `O=C(NCCCNc1c2c(nc3ccccc13)CCCC2)c1ccccc1O` the IC50 was 0.129 µM (Ellman).
